Experimental data published in ChEMBL document CHEMBL3120084, “Structure-function relationships of Nile blue (EtNBS) derivatives as antimicrobial photosensitizers” (Eur J Med Chem, 2014).
Active and inactive are the calls of the source. No cut-off for these calls is given here.

Key:
Acinetobacter baumannii [1] = assay: Antimicrobial activity against Acinetobacter baumannii ATCC 51393 assessed as log reduction in bacterial CFU incubated for 10 mins prior to irradiation with 10 J/cm2 of light; type: functional
Method in brief: (§1)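 Bacteria grown overnight in BHI broth at 37°C with shaking, refreshed 3 h, adjusted to OD600 0.5 (10^8 CFU/ml), pelleted and resuspended in PBS. Suspensions held with photosensitizer (0.1-100 μM, diluted from 5 mM DMA stock) 10 min in dark at room temperature, then 635-nm light at 10 J/cm2 and 50 mW/cm2. Surviving CFU counted by serial dilution on nutrient agar after 18 h at 37°C; triplicates.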

[2] = Octanol-phosphate buffered saline partition coefficient, log P of the compound at 100 uM after 30 mins; type: physicochemical
Method in brief: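 Compound (100 μM) in 1.5 mL octanol plus 1.5 mL PBS, stirred overnight at room temperature, then left 30 min for phases to separate. Each phase was read by absorbance at the compound's peak, undiluted and diluted 1:2 and 1:10. Log10 of the octanol/PBS ratio is reported.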

Acinetobacter baumannii [3] = assay: Dark toxicity against Acinetobacter baumannii ATCC 51393 at 0.1 to 100 uM after 10 mins; type: organism-based; details: in vivo
Method in brief: (§2)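 Dark controls: 10^8 CFU/ml in PBS with photosensitizer for 10 min at room temperature, no illumination. Solvent controls contained 2% DMA. Viability read as CFU after serial dilution, plating on nutrient agar and 18 h dark incubation at 37°C; triplicate.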

Escherichia coli [4] = assay: Dark toxicity against Escherichia coli ATCC 53868 at 0.1 to 100 uM after 10 mins; type: organism-based; details: in vivo; method in brief: as §2
[5] = Induction of reactive oxygen species generation at 5 uM using singlet oxygen sensor green probe by microplate spectrophotometer analysis in presence of 1 J/cm'2 to 15 J/cm'2 of light; type: physicochemical
Method in brief: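 Cell-free assay in PBS: compound at 5 μM final with SOSG probe at 5 μM final, 4 wells per group. 635-nm light given in sequential doses of 1 to 15 J/cm2. Fluorescence read in slow kinetic mode at excitation 505 nm and emission 525 nm.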

Enterococcus faecalis [6] = assay: Drug uptake in Enterococcus faecalis ATCC 29212 incubated for 10 mins in dark by fluorescence analysis; type: ADME, organism-based; details: in vivo
Method in brief: (§3)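 Cells (10^8/ml) held with compound at 0.05-10 μM for 10 min in dark at room temperature. They were then pelleted, washed twice in PBS and lysed in RIPA for 30 min at room temperature. Lysate fluorescence was read at compound-specific wavelengths and converted with per-compound calibration curves. Values were normalized to protein measured by BCA against BSA standards.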

[7] = Induction of reactive oxygen species generation at 5 uM using hydroxyphenyl-fluorescein probe by microplate spectrophotometer analysis in presence of 1 J/cm'2 to 15 J/cm'2 of light; type: physicochemical
Method in brief: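 Cell-free assay in PBS: compound at 5 μM final with HPF probe at 5 μM final, 4 wells per group. 635-nm light given in sequential doses of 1 to 15 J/cm2. Fluorescence read in slow kinetic mode at excitation 490 nm and emission 515 nm, 2 nm bandpass.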

Enterococcus faecalis [8] = assay: Dark toxicity against Enterococcus faecalis ATCC 29212 at 0.1 to 100 uM after 10 mins; type: organism-based; details: in vivo; method in brief: as §2
Staphylococcus aureus [9] = assay: Dark toxicity against Staphylococcus aureus 8325-4 at 0.1 to 100 uM after 10 mins; type: organism-based; details: in vivo; method in brief: as §2
Escherichia coli [10] = assay: Drug uptake in Escherichia coli ATCC 53868 incubated for 10 mins in dark by fluorescence analysis; type: ADME, organism-based; details: in vivo; method in brief: as §3
Acinetobacter baumannii [11] = assay: Drug uptake in Acinetobacter baumannii ATCC 51393 incubated for 10 mins in dark by fluorescence analysis; type: ADME, organism-based; details: in vivo; method in brief: as §3
Staphylococcus aureus [12] = assay: Antimicrobial activity against Staphylococcus aureus 8325-4 assessed as log reduction in bacterial CFU incubated for 10 mins prior to irradiation with 10 J/cm2 of light; type: functional; method in brief: as §1
Escherichia coli [13] = assay: Antimicrobial activity against Escherichia coli ATCC 53868 assessed as log reduction in bacterial CFU incubated for 10 mins prior to irradiation with 10 J/cm2 of light; type: functional; method in brief: as §1
Staphylococcus aureus [14] = assay: Drug uptake in Staphylococcus aureus 8325-4 incubated for 10 mins in dark by fluorescence analysis; type: ADME, organism-based; details: in vivo; method in brief: as §3
Enterococcus faecalis [15] = assay: Antimicrobial activity against Enterococcus faecalis ATCC 29212 assessed as log reduction in bacterial CFU incubated for 10 mins prior to irradiation with 10 J/cm2 of light; type: functional; method in brief: as §1
Enterococcus faecalis [16] = assay: Dark toxicity against Enterococcus faecalis ATCC 29212 at 50 uM after 10 mins; type: organism-based; details: in vivo; method in brief: as §2
Escherichia coli [17] = assay: Dark toxicity against Escherichia coli ATCC 53868 at 50 uM after 10 mins; type: organism-based; details: in vivo; method in brief: as §2
Staphylococcus aureus [18] = assay: Dark toxicity against Staphylococcus aureus 8325-4 at 50 uM after 10 mins; type: organism-based; details: in vivo; method in brief: as §2
Acinetobacter baumannii [19] = assay: Dark toxicity against Acinetobacter baumannii ATCC 51393 at 50 uM after 10 mins; type: organism-based; details: in vivo; method in brief: as §2

logP at 0.5 h, 100 µM [2] | Activity [5] | Drug uptake (Enterococcus faecalis [6]) | Activity [7] | Drug uptake (Escherichia coli [10]) | Drug uptake (Acinetobacter baumannii [11]) | Drug uptake (Staphylococcus aureus [14]) | Structure (SMILES) | Activity (Acinetobacter baumannii [1]) | Activity (Acinetobacter baumannii [3]) | Activity (Enterococcus faecalis [8]) | Activity (Staphylococcus aureus [9]) | log10cfu (Staphylococcus aureus [12]) | Activity (Escherichia coli [13]) | log10cfu (Enterococcus faecalis [15]) | also measured
2.45 | Active | Active | Active | Active | Active | Active | CCCS(=O)(=O)N(CC)c1cccc2c3nc4ccc(N(CC)CC)cc4sc-3c/c(=N\CC)c12.Cl | inactive | Non-toxic | Non-toxic | Non-toxic | >5 | inactive | – | Activity (Escherichia coli [4]): Toxic
1.77 | Active | Active | Active | Active | Active | Active | CC/N=c1/cc2sc3cc(N(CC)CC)ccc3nc-2c2c(N)cccc12.Cl | – | – | – | – | <3 | – | – | –
2.19 | Active | Active | Active | Active | Active | Active | CCCS(=O)(=O)N(CC)c1cccc2/c(=N\CC)cc3sc4cc(N(CC)CC)ccc4nc-3c12.Cl | inactive | – | Toxic | Toxic | 4 | inactive | >5 | –
1.36 | Active | – | Active | – | – | – | CC/N=c1/cc2sc3cc(N(CC)CC)ccc3nc-2c2c(NC(C)=O)cccc12.Cl | inactive | Toxic | – | – | – | inactive | – | Activity (Escherichia coli [4]): Toxic
0.49 | Active | Active | Active | Active | Active | Active | CCN(CC)c1ccc2nc3c4ccccc4/c(=N\CCNC(=N)N)cc-3sc2c1.Cl.Cl | – | Toxic | Toxic | Toxic | >5 | – | >5 | log10cfu (Acinetobacter baumannii [1]): >5; log10cfu (Escherichia coli [13]): >5
2.03 | Active | Active | Active | Active | Active | Active | CC/N=c1/cc2sc3cc(N(CC)CC)ccc3nc-2c2c([N+](=O)[O-])cccc12.Cl | – | – | Toxic | Toxic | 5 | – | 5 | –
2.87 | Active | Active | Active | Active | Active | Active | CC/N=c1/cc2sc3cc(N(CC)CC)ccc3nc-2c2ccccc12.Cl | – | – | – | – | >6 | – | >6 | Activity (Enterococcus faecalis [16]): Toxic; log10cfu (Acinetobacter baumannii [1]): >6; Activity (Escherichia coli [17]): Toxic; Activity (Staphylococcus aureus [18]): Non-toxic; Activity (Acinetobacter baumannii [19]): Toxic; log10cfu (Escherichia coli [13]): >6
